# STAT3 act – activators of IL-6 induced STAT3 signaling; U3A cells, IL-6 STAT3-luciferase reporter, luminescence; 100% = signal with IL-6 EC80 alone; activation (% of control), % at 5.6 µM; 190,000 compounds, 0.91% hits; AID 871;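 active = activation above the screen-wide mean of compound activation plus 3 SD, cut at about 130% in these data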;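 note: 0% = background luminescence of wells with medium and substrate only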
#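 Material: STAT1-lacking human U3A cells, STAT3 luciferase reporter | Benchmarks: IL-6-only wells as 100% reference | Probe or stimulus: IL-6 (33 ng/mL) | Timing: Compound 1 h, then IL-6 6 h at 37 °C | Detection: Luminescence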
# APP 5'UTR act – activates APP 5'UTR luciferase reporter; SH-SY5Y APP 5'UTR luciferase reporter, luminescence; zero percent = DMSO vehicle wells; activation, % at 2 µM; 190,000 compounds, 1% hits; AID 1276;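 active = activation above a set limit, based on mean plus 3 SD of controls, cut at about 140% in these data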
# NF-kB neuron act – raises NF-kB expression in human neuronal cells; 190,000 compounds, 1.6% hits; NF-kB reporter expression; hits give high values; fold change at 12.5 µM; in the data active = fold change above about 3.3
# STAT1 act – STAT1 signaling activation. NIH 3T3 STAT1-luciferase reporter, IFN-gamma, luminescence; 100% = IFN-gamma alone, no compound. activation (% of control), % at 5.5 µM. 200,000 compounds, 2.6% hits;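 active = activation above the screen-wide mean activation plus 3 SD, cut at about 130% in these data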;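 note: raw ratio to IFN-gamma control signal so 100% means no change and 0% no light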
# STAT3 inh-1 – inhibitors of IL-6 induced STAT3 signaling | inhibition, % at 5.5 µM | 190,000 compounds, 0.89% hits | AID 862 | U3A cells, IL-6 STAT3-luciferase reporter, luminescence; host cell line lacks STAT1;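 active = inhibition above the mean inhibition across all screened compounds plus 3 SD, cut at about 44% in these data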;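 note: 0% = DMSO only wells and 100% = 100 µM nifuroxazide control wells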
# STAT1 inh – reduces IFN-gamma driven STAT1 reporter signal; NIH 3T3 STAT1-luciferase reporter, luminescence; 200,000 compounds, 0.35% hits; inhibition, % at 5.5 µM;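 active = inhibition above a set limit, the mean inhibition across all tested compounds plus 3 SD, cut at about 34% in these data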;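 note: 0% = IFN-gamma with DMSO and 100% = IFN-gamma with 300 µM nifuroxazide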
# STAT3 inh-2 – STAT3 inhibition, confirmation assay. shares compounds with STAT3 inh-1. U3A cells, IL-6 STAT3 luciferase reporter, luminescence; cell line lacks STAT1. inhibition, % at 5.7 µM. 1,200 compounds, 45% hits. AID 1265;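 active = inhibition above the hit cutoff computed for the primary STAT3 screen, cut at about 44% in these data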;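 note: 0% = IL-6 plus DMSO and 100% = IL-6 plus nifuroxazide control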
# NFkB inh 2 – counter-screen for STAT3 inhibitors: NF-kappaB inhibition | shares compounds with STAT3 inh-1 | HEK293T NF-kB luciferase reporter, TNF-alpha induced | inhibition, % at 5.7 µM | 1,200 compounds, 36% hits | AID 1308;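 active = inhibition above the mean of solvent-only control wells plus 3 SD, cutoff set per campaign, cut at about 13% in these data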;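 note: 0% = TNF-alpha with DMSO and 100% = TNF-alpha with MG high control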
# STAT1 inh STAT3c – STAT1 inhibition in STAT3 inhibitor counter-screen; 1,200 compounds, 27% hits; inhibition, % at 5.7 µM; NIH 3T3 STAT1-luciferase reporter, IFN-gamma induced, luminescence; shares compounds with STAT3 inh-1;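 active = inhibition above the mean plus 3 SD of solvent-only control wells, limit set per screening run, cut at about 16% in these data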;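 note: 0% = DMSO with IFN-gamma and 100% = nifuroxazide control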
# Numbers without * were called inactive; . = not tested or not shown. Compounds with a hit are over-represented: about 5.1% of the library has one in this group of screens.
SMILES,STAT3 act,APP 5'UTR act,NF-kB neuron act,STAT1 act,STAT3 inh-1,STAT1 inh,STAT3 inh-2,NFkB inh 2,STAT1 inh STAT3c
Cc1cccc(C)c1NC(=O)N1CCN(c2nc3ccccc3s2)CC1,55,-5,1.5,97,56*,4,57*,8,4
COc1cccc(-c2cc(C(=O)Nc3cc(C)n(Cc4ccc(Cl)cc4)n3)no2)c1,58,4,1,103,55*,-5,70*,20*,-3
Cc1nn(C)c(C)c1CN(C)S(=O)(=O)c1ccc2ccccc2c1,36,-47,0.81,69,78*,33,80*,30*,24*
Clc1ccc(-n2ncc3c(N4CCCCCC4)ncnc32)cc1,29,27,0.23,99,87*,2,71*,49*,12
CCc1cc(=O)[nH]c(-n2[nH]c(-c3ccccc3)cc2=O)n1,98,-1,1.2,98,5,2,.,.,.
Cc1ccc2nc3sc(C(=O)Nc4ccc(N5CCOCC5)cc4)c(N)c3cc2c1,89,5,0.93,103,16,-4,.,.,.
Cc1nc2ccc(-c3nc4cc(N)ccc4o3)cc2[nH]1,55,-22,1.7,116,55*,-18,15,-14,-63
O=C1/C(=C/c2ccc(N3CCCC3)cc2)NC(=S)N1C1CC1,91,35,0.89,116,10,-17,.,.,.
Cc1c(C(=O)Nc2ccc3c(c2)OCCO3)sc2nc(-c3ccccc3)cn12,59,-11,0.34,69,51*,34*,42,2,10
O=C(NCC1CCCO1)c1onc(CSc2cccc3ccccc23)c1C(=O)O (stereo unspecified),101,11,1.1,92,0,9,.,.,.
CCCNC(=S)N1CCC(C(=O)c2ccc3c(c2)OCCO3)CC1,86,18,1.3,97,23,2,.,.,.
CN(C(=O)COC(=O)c1ccc(Cl)nc1)C1CCS(=O)(=O)C1 (stereo unspecified),99,8,1.1,102,6,-2,.,.,.
CCCN(CCC)CC(O)Cn1cc(/C=C/C(=O)c2ccccc2)c2ccccc21 (stereo unspecified),109,20,0.93,107,-2,-9,.,.,.
O=C(CN1CCC(NC(=O)c2ccco2)CC1)Nc1cccc2ccccc12,103,20,0.86,96,-3,4,.,.,.
O=C(Nc1ccc(-c2nc3ccccc3s2)cc1)c1cc(-n2cnnc2)ccc1Cl,53,33,0.69,97,62*,4,33,-2,-10
CC(=O)c1c(C)[nH]c(C(=O)OCC(=O)Nc2ccc(Cl)cc2[N+](=O)[O-])c1C,50,4,0.43,75,57*,27,73*,28*,28*
Cc1ccc2nc(-c3cccc(N)c3)oc2c1,57,.,3.9*,82,55*,20,17,-10,-110
CC(C)CCNC(=O)NC(=O)CSc1ncccn1,104,2,1.1,104,0,-8,.,.,.
COc1ccc(-c2cc(C(=O)Nc3cc(C)n(Cc4ccc(Cl)cc4)n3)no2)cc1OC,38,-6,0.71,88,74*,13,71*,29*,2
NC(=O)c1c(-c2ccc(Cl)cc2Cl)csc1NC(=O)Cc1ccccc1,62,13,0.8,89,44*,12,72*,23*,16
CC1(C)CC(c2nc(-c3ccc(Br)cc3)cs2)CCS1 (stereo unspecified),100,5,1.3,93,-5,8,.,.,.
COc1ccc(C(=O)c2ccc([N+](=O)[O-])cc2Cl)cc1,107,-4,1.5,108,-6,-11,.,.,.
Cc1cccc(-n2ncc3c(N4CCCC4)ncnc32)c1,45,138*,4.8*,108,67*,-9,29,-13,-80
COc1ccc(-n2ncc3c(NCCN4CCOCC4)ncnc32)cc1,106,59,0.64,125,1,-27,.,.,.
O=C(COc1ccc(Cl)cc1)Nc1ccc(N2CCN(C(=O)c3ccco3)CC2)cc1,56,-9,0.69,87,61*,15,40,5,8
SMILES,STAT3 act,APP 5'UTR act,NF-kB neuron act,STAT1 act,STAT3 inh-1,STAT1 inh,STAT3 inh-2,NFkB inh 2,STAT1 inh STAT3c
CCOC(=O)c1nc2cc3n(c(C)c-2c1C)C(C)C(CC)=C3C (stereo unspecified),74,14,.,92,34,8,.,.,.
O=C(CSCc1cccc(Br)c1)NC1CC1,100,22,1.3,96,1,5,.,.,.
COc1ccc(C(=O)Nc2nnc(-c3ccco3)s2)cc1,31,.,4.8*,83,82*,35*,55*,19*,-36
Cc1cccc(/C=N\NC(=O)c2csnn2)c1,100,-3,2,127,0,-29,.,.,.
CCOC(=O)c1ccc(NC(=O)CSc2nnc(CNc3ccc(C)cc3)n2C)cc1,101,12,1.1,104,2,-5,.,.,.
Cc1cc(C(=O)CSc2nnc(N)s2)c(C)n1Cc1cccs1,57,136*,2.7,111,51*,-12,36,8,-46
COc1ccc(-n2nc(C(C)=O)c(=O)[nH]c2=O)cc1,119,-6,1.5,112,-21,-13,.,.,.
O=S(=O)(NCC1CCCO1)c1ccc(-c2ccc(S(=O)(=O)NCC3CCCO3)cc2)cc1 (stereo unspecified),38,-6,1.1,76,78*,25,84*,33*,22*
COc1cc(NC(=O)c2ccc([N+](=O)[O-])o2)ccc1NC(=O)c1cccs1,68,-35,1.4,112,44*,-14,28,5,-14
Oc1ccc(-c2n[nH]c(=S)n2-c2ccc3c(c2)OCCO3)c(O)c1,62,7,1.8,93,48*,8,44*,11,1
O=C(NCC1CCCO1)C1CCCN1C(=O)Nc1ccc(Cl)cc1 (stereo unspecified),100,29,1.1,105,4,-7,.,.,.
O=C(Nc1ccccc1)Nc1nnc(-c2ccccc2)o1,92,11,0.97,107,12,-8,.,.,.
COc1cccc(OC)c1Nc1nc(C)nc2c1nnn2Cc1ccccc1Cl,100,5,0.97,92,5,7,.,.,.
CCOc1ccc2nc(-c3ccccc3)[nH]c2c1,59,142*,5.4*,139*,50*,-43,22,-17,-110
O=C(CCl)Nc1cccc(-c2cnc3ccccc3n2)c1,72,.,0.73,76,38,26,.,.,.
